28 compounds from ChEMBL document CHEMBL4196202, “Discovery and Structure-Based Optimization of Benzimidazole-Derived Activators of SOS1-Mediated Nucleotide Exchange on RAS” (J Med Chem, 2018) can be followed below.

Activity calls are given as the source filed them. The calls are words filed in the database; no cut-off is given here.

Assay [1] concerns the target T1, Son of sevenless homolog 1 (Homo sapiens, UniProt Q07889).
T1 sequence (Q07889 whole entry): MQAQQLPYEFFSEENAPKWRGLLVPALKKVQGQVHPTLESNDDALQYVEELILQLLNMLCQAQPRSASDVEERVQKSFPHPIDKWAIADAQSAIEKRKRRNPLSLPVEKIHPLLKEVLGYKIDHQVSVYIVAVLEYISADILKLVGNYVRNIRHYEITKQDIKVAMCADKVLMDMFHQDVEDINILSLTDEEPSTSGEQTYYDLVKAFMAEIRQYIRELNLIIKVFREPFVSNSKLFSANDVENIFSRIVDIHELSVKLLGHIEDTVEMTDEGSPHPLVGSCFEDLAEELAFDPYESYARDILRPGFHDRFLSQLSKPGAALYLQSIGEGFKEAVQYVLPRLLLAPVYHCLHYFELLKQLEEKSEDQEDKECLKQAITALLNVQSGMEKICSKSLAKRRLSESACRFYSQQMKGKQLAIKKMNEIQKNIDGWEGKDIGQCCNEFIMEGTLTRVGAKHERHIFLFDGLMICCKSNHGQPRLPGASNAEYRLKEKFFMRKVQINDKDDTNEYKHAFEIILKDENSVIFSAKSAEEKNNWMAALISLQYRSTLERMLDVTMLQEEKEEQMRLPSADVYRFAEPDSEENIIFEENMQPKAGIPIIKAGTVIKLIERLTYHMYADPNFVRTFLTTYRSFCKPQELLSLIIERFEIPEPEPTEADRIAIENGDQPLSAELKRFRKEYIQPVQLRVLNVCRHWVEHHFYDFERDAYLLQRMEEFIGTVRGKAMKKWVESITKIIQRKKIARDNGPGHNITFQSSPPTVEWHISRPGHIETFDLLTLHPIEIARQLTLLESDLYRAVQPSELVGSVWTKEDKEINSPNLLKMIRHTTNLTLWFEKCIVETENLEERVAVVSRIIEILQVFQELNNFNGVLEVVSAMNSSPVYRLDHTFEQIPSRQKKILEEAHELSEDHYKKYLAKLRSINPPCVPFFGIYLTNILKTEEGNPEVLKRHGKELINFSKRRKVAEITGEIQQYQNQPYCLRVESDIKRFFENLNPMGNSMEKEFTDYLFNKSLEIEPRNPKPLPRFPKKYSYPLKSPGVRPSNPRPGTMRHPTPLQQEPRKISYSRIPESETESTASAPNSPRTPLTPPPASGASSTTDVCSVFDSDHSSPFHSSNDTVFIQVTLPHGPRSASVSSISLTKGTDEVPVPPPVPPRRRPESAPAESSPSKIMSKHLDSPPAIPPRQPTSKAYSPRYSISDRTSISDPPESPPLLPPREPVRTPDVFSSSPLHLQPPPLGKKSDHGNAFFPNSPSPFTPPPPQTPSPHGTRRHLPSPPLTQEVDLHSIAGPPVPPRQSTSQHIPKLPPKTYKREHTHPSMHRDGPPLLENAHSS
Kind of assay: Binding affinity to human recombinant N-terminal His6-tagged SOS1 (564 to 1049 residues) expressed in BL21-RIL Escherichia coli by fluorescent probe S1 based fluorescence polarization anisotrophy saturation binding assay. In short, it runs like this:
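SOS1cat (aa 564–1049) was titrated in a 12-point, 2-fold series from 10 μM top against 50 nM fluorescein-labeled probe. Buffer was 20 mM Tris-HCl pH 7.5, 50 mM NaCl, 1 mM magnesium chloride, with 20 min at room temperature in the dark. Anisotropy was read and Kd reported as mean ± SD of at least three independent experiments.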

In assay [2] the target is Son of sevenless homolog 1 (Homo sapiens, UniProt Q07889). Kind of assay: Activation of SOS1 in human NCI-H727 cells expressing KRAS G12V mutant assessed as induction of ERK1/2 T202/Y204 phosphorylation incubated for 30 mins by In-cell Western assay. In kind it is cell-based.
In assay [3] the target is T2, Son of sevenless homolog 1 (Homo sapiens) (UniProt Q07889).
T2 sequence (whole entry): T1 sequence (Q07889 whole entry)
Kind of assay: Biphasic activity at of SOS1 in human HeLa cells expressing wild type KRAS assessed as reduction in ERK1/2 T202/Y204 phosphorylation at 1.5 to 100 uM (higher range) incubated for 30 mins by In-cell Western assay. The assay is classed as cell-based.

The target of assay [4] is T2, Son of sevenless homolog 1 (Homo sapiens). Kind of assay: Activation of SOS1 in human NCI-H727 cells expressing KRAS G12V mutant assessed as induction of ERK1/2 T202/Y204 phosphorylation at 1.5 to 100 uM (lower range) incubated for 30 mins by In-cell Western assay. The assay is classed as cell-based.
In assay [5] the target is T1, Son of sevenless homolog 1. Kind of assay: Binding affinity to human recombinant N-terminal His6-tagged SOS1 (564 to 1049 residues) expressed in BL21-RIL Escherichia coli by fluorescent probe S3 based fluorescence polarization anisotrophy saturation binding assay. A digest of the protocol:
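SOS1cat (aa 564–1049) was titrated in a 16-point, 3-fold series from 10 μM top against 50 nM fluorescein probe S3. Buffer was 20 mM Tris-HCl pH 7.5, 50 mM NaCl, 1 mM magnesium chloride. Fluorescence anisotropy was read and Kd reported as mean ± SD of at least three independent experiments.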
In general terms: Fluorescence polarisation rises when a labelled molecule tumbles more slowly, as on binding a larger partner.

In assay [6] the target is T2, Son of sevenless homolog 1 (Homo sapiens). Kind of assay: Biphasic activity at of SOS1 in human HeLa cells expressing wild type KRAS assessed as induction of ERK1/2 T202/Y204 phosphorylation at 1.5 to 100 uM (lower range) incubated for 30 mins by In-cell Western assay. The assay is classed as cell-based.
Assay [7] concerns the target T1, Son of sevenless homolog 1. Kind of assay: Activation of SOS1 in human HeLa cells expressing wild type KRAS assessed as induction of ERK1/2 T202/Y204 phosphorylation incubated for 30 mins by In-cell Western assay. The assay is classed as cell-based.
Assay [8] addresses T2, Son of sevenless homolog 1 (Homo sapiens). In words: Activation of SOS1 in human NCI-H727 cells expressing KRAS G12V mutant assessed as induction of ERK1/2 T202/Y204 phosphorylation at 1.5 to 100 uM (higher range) incubated for 30 mins by In-cell Western assay. In kind it is cell-based.
For assay [9] the target is unchanged. Kind of assay: Activation of human recombinant N-terminal His6-tagged SOS1 (564 to 1049 residues) expressed in BL21-RIL Escherichia coli assessed as SOS1-RAS complex formation by measuring exchange of GTP to BODIPY-GDP measured every 3 secs for 30 mins by nucleotide exchange assay relative to control. Details: concentration or dose not given beside the values.

In assay [10] the target is T1, Son of sevenless homolog 1. In words: Activation of human recombinant N-terminal His6-tagged SOS1 (564 to 1049 residues) expressed in BL21-RIL Escherichia coli assessed as SOS1-RAS complex formation by measuring exchange of GTP to BODIPY-GDP measured every 3 secs for 30 mins by nucleotide exchange assay.
Assay [11] concerns the target T1, Son of sevenless homolog 1. In words: Binding affinity to human recombinant N-terminal His6-tagged SOS1 (564 to 1049 residues) expressed in BL21-RIL Escherichia coli by fluorescent probe S2 based fluorescence polarization anisotrophy saturation binding assay.

On to `Cc1cc(Cn2c(N3CCNCC3)nc3c(-c4ccccc4)cc(Cl)cc32)cc(C)c1F`, for which the Kd – broadly, the concentration at which binding is half-saturated – in assay [1] was 270 nM.
As for `Cc1cc(Cn2c(N3CC4(CNC4)C3)nc3c(-c4ccccc4Cl)cc(Cl)cc32)cc(C)c1F`, the EC50 (usually the concentration at which the effect is half-maximal) in [2] turned out to be 19700 nM; in [7] it was 14000 nM. Also, the result in assay [3], in assay [4], in [6] and in assay [8] was Active. For the same compound, in assay [5], the Kd amounted to 12 nM.
`Cc1cc(Cn2c(N3CCNCC3)nc3c(-c4ccc(C(F)(F)F)cc4)cc(Cl)cc32)cc(C)c1F`: in assay [1], the Kd was determined as 1050 nM.
As for `CCc1ccccc1-c1cc(Cl)cc2c1nc(N1CCNCC1)n2Cc1cc(C)c(F)c(C)c1`, in [1], the equilibrium dissociation constant (Kd) came to 210 nM.
As to `Cc1cc2nc(N3CCNCC3)n(Cc3ccc(F)c(Cl)c3)c2cc1C`, the EC50 in [2] worked out at 29100 nM; in assay [10] it was 2200 nM; in assay [7] it was 21300 nM. In addition, in [9], the Activity is 211%. In addition, the result in assay [3], in [4], in [6] and in assay [8] was Active.
`Cc1cc(Cn2c(N3CCNCC3)nc3c(N4CCC[C@H]4CO)cc(Cl)cc32)cc(C)c1F`: the Kd in [11] stood at 310 nM.
`Cc1cc(Cn2c(N3CCNCC3)nc3c(-c4ccccc4C4CCC4)cc(Cl)cc32)cc(C)c1F`: the Kd in assay [1] stood at 440 nM.
For the compound `Cc1cc(Cn2c(N3CCNCC3)nc3c(N4CCCCC4)cc(Cl)cc32)cc(C)c1F`, the Kd in assay [11] worked out at 200 nM.
As to `Cc1cc(Cn2c(N3CCNCC3)nc3c(C4=CCNCC4)cc(Cl)cc32)cc(C)c1F`, in assay [1], the Kd turned out to be 250 nM.
Take `Cc1cc(Cn2c(N3CC4(CNC4)C3)nc3c(-c4c(C)n[nH]c4C)cc(Cl)cc32)cc(C)c1F`: the figures for the EC50 in assay [2] and in assay [7] were 21100 nM and 14100 nM, respectively. For the same compound, the result in assay [3], in [4], in assay [6] and in assay [8] was Active. In addition, in [5], the Kd stood at 9 nM.
In the case of `Fc1ccc(Cn2c(N3CCNCC3)nc3ccccc32)cc1Cl`, the EC50 in assay [2] came to 51400 nM; in assay [10], 5400 nM; in [7], 21000 nM. The Activity in assay [9] was 109%. Besides, the result in assay [3] and in assay [8] was inactive. For the same compound, the result in assay [4] and in [6] was Active.
Regarding `Cc1nc(N)ncc1-c1cc(Cl)cc2c1nc(N1CC3(CNC3)C1)n2Cc1ccc(F)cc1`, the EC50 in [2] amounted to 27500 nM; in assay [7], 14000 nM. For the same compound, the outcome in assay [3], in [4] and in assay [6] was Active. Moreover, in [5], the Kd came out at 36 nM. The outcome in assay [8] was inactive.
`Cc1cc(Cn2c(N3CCNCC3)nc3c(-c4cnccn4)cc(Cl)cc32)cc(C)c1F`: the Kd in assay [11] worked out at 390 nM.
In the case of `Cc1cc(Cn2c(N3CCNCC3)nc3c(N4CCC[C@@H]4CO)cc(Cl)cc32)cc(C)c1F`, the Kd in assay [11] turned out to be 380 nM.
`Cc1cc(Cn2c(N3CCNCC3)nc3c(N4CCC[C@@H]4CN)cc(Cl)cc32)cc(C)c1F`: in assay [11], the dissociation constant Kd was found to be 240 nM.
As to `Cc1cc(Cn2c(N3CCNCC3)nc3c(-c4cncnc4)cc(Cl)cc32)cc(C)c1F`, the Kd in assay [11] is 350 nM.
For `Cc1cc(Cn2c(N3CCNCC3)nc3c(-c4ccccc4Cl)cc(Cl)cc32)cc(C)c1F`, the figures for the EC50 in [2] and in [7] were 36800 nM and 11000 nM, respectively. For the same compound, the result in assay [3], in assay [4] and in assay [6] was Active. Besides, the Kd in assay [1] amounted to 120 nM. For the same compound, the outcome in assay [8] was inactive.
For `Cc1cc(Cn2c(N3CCNCC3)nc3c(N4CCC[C@H]4CN)cc(Cl)cc32)cc(C)c1F`, the EC50 was found to be 7300 nM in [2] and 3200 nM in assay [7]. Besides, the outcome in [3], in assay [4], in assay [6] and in assay [8] was Active. Also, in [11], the Kd amounted to 140 nM.
On to `Cc1cc(Cn2c(N3CCNCC3)nc3c(-c4ccccc4C(F)(F)F)cc(Cl)cc32)cc(C)c1F`, for which the dissociation constant (Kd) in assay [1] was found to be 150 nM.
`Cc1cc(Cn2c(N3CC4(CNC4)C3)nc3c(-c4cnc(N)nc4C)cc(Cl)cc32)cc(C)c1F`: the EC50 amounted to 13400 nM in [2] and 7800 nM in assay [7]. In addition, the result in [3], in assay [4], in assay [6] and in [8] was Active. Moreover, in assay [5], the Kd stood at 12 nM.
Regarding `Cc1cc(Cn2c(N3CCNCC3)nc3c(-c4cccnc4)cc(Cl)cc32)cc(C)c1F`, the equilibrium dissociation constant (Kd) in [1] worked out at 330 nM.
Regarding `Cc1cc(Cn2c(N3CCNCC3)nc3c(-c4cccc(C(F)(F)F)c4)cc(Cl)cc32)cc(C)c1F`, the Kd in [1] was 670 nM.
Regarding `Cc1cc(Cn2c(N3CCNCC3)nc3c(-c4cncnc4C(C)C)cc(Cl)cc32)cc(C)c1F`, the EC50 in [2] was 13900 nM; in [7], 8800 nM. The result in assay [3], in assay [4], in assay [6] and in [8] was Active. Moreover, the Kd in [11] turned out to be 100 nM.
As for `Cc1cc(Cn2c(N3CCNCC3)nc3ccc(Cl)cc32)cc(C)c1F`, the half-maximal effective concentration (EC50) in assay [2] turned out to be 21200 nM; in assay [7], 14500 nM. Moreover, the result in assay [3], in assay [4], in assay [6] and in [8] was Active. Also, the equilibrium dissociation constant (Kd) in [1] was 460 nM.
For `Cc1cc(Cn2c(N3CCNCC3)nc3c(-c4ccncc4)cc(Cl)cc32)cc(C)c1F`, the Kd in assay [11] was found to be 240 nM.
Regarding `Cc1cc(Cn2c(N3CCNCC3)nc3c(N4CCOCC4)cc(Cl)cc32)cc(C)c1F`, the dissociation constant Kd in assay [11] is 130 nM.
On to `Cc1cc(Cn2c(N3CCNCC3)nc3c(N4CCC(N)CC4)cc(Cl)cc32)cc(C)c1F`, for which, in assay [1], the Kd was 240 nM.
Turning to `Cc1cc(Cn2c(N3CCNCC3)nc3c(-c4ccccc4C(C)C)cc(Cl)cc32)cc(C)c1F`, the Kd in assay [1] amounted to 390 nM.
